Test results: paper PMC2889768 (Diabetes, 2010)
Like-named read-outs stand apart in the source and are kept apart here.

Key:
mouse β-cells = test: membrane capacitance, depolarization-induced exocytosis in mouse β-cells; format: cell-based; settings: 1 μmol/l; train of 10 depolarizations; n = 6; control 36.04 ± 4.87
Summary of the method: (§1)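 Islets dispersed 2 h post-isolation with 0.0025% trypsin in Ca2+-free buffer and plated on poly-D-lysine coverslips. Mouse cells cultured in medium 199, human cells in DMEM, both with 5.6 mmol/l glucose. Cells exposed to 1 μmol/l test compound for at least 5 min. Exocytosis elicited by 10 × 500-ms depolarisations (1 Hz) from −70 to 0 mV. Total is the summed capacitance increase, normalised as fF/pF. β- and α-cells identified post hoc by insulin or glucagon immunostaining.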

NCX1.1 = NCX1.1 (Homo sapiens, UniProt P32418); test: excised inside-out patch-clamp, recombinant forward-mode; format: biochemical
[1] = test system: β-cell L-type calcium channels; format: cell-based, mouse; settings: 1 μmol/l; n = 7
[2] = test system: cardiac L-type calcium channel; settings: read-out: IC50s, cardiac L-type calcium channel; cited from earlier work
NCX1.4 = NCX1.4 (Rattus norvegicus, UniProt Q01728); test: excised inside-out patch-clamp, recombinant forward-mode; format: biochemical; settings: 5 μmol/l; exon B replaced with A in rat NCX1.3
mouse α-cells = test: membrane capacitance, depolarization-induced exocytosis in mouse α-cells; format: cell-based; settings: 1 μmol/l
Summary of the method: as §1

mouse islets [3] = test: glucose-stimulated insulin secretion, mouse islet perifusion; format: cell-based; settings: 1 μmol/l
Summary of the method: (§2)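 Islets (BALB/c mouse, or human from three donors) preincubated 2 h at 37°C in low-glucose KRB (2.8 mmol/l glucose, 24 NaHCO3, 0.5% BSA, pH 7.4) ± 1 μmol/l test compound, with a solution change at 1 h. Groups of 25 islets perifused at 0.25 ml/min and 37°C: 10 min at 2.8 mmol/l, then 40 min at 11.1 mmol/l glucose. Fractions every 2 min; insulin by ELISA, as ng/ml per 25 islets or 11.1/2.8 fold change.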

β-cells = test: membrane capacitance, calcium infusion experiments; format: cell-based; settings: 1 μmol/l; infusion of 200 nmol/l free Ca2+
Summary of the method: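 Whole-cell capacitance in dispersed islet cells with pipette Ca2+ buffered to 200 nmol/l free with EGTA, so Ca2+ is infused directly. Recorded with or without 1 μmol/l test compound, applied for at least 5 min. β-cells identified post hoc by insulin immunostaining.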

NCX1.11 = NCX1.11 (Homo sapiens, UniProt P32418, INS637ALLLNEL); test: excised inside-out patch-clamp, recombinant forward-mode; format: biochemical; settings: 5 μmol/l; n = 8
Summary of the method: (§3)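 Excised inside-out patches at 22 ± 1°C from tsA201 cells 24–72 h after calcium-phosphate cotransfection with human NCX1 splice-variant cDNA plus GFP. Patch held at 0 mV. Forward-mode current elicited by raising Ca2+c […]. Peak is the maximal current after activation, late current is at 1 min, total current is the AUC. Concentration-response fitted with the Hill equation. DMSO 0.1% final.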

mouse islets [4] = test: Fura-2 calcium imaging of mouse islets; format: cell-based
human islets = test: glucose-stimulated insulin secretion, human islet perifusion; format: cell-based; settings: 1 μmol/l
Summary of the method: as §2

NCX1.7 = NCX1.7 (Homo sapiens, UniProt P32418); test: excised inside-out patch-clamp, recombinant forward-mode; format: biochemical
Summary of the method: as §3

human β-cells = test: membrane capacitance, depolarization-induced exocytosis in human β-cells; format: cell-based; settings: 1 μmol/l; train of 10 depolarizations; n = 4; control 13.01 ± 5.64
Summary of the method: as §1

NCX1.3 = NCX1.3 (Homo sapiens, UniProt P32418); test: excised inside-out patch-clamp, recombinant forward-mode; format: biochemical
Summary of the method: as §3

[5] = intraperitoneal glucose tolerance tests in mice; format: in vivo; settings: preliminary, data not shown
[6] = test system: β-cell L-type calcium channels; format: cell-based, human; settings: 1 μmol/l

N=C(N)SCCc1ccc(OCc2ccc([N+](=O)[O-])cc2)cc1 [KB-R7943]
change in total capacitance, mouse β-cells (mouse β-cells): 118.22 ± 33.48 fF/pF
inhibition of total FM NCX1.1 activity (NCX1.1; 5 μmol/l): failed to inhibit
IC50 (NCX1.1; read-out: IC50, inhibition of total FM NCX1.1 activity, cardiac splice variant, total current (AUC), tsA201 cells): 43 µM
reduction in total Ba2+ current, mouse β-cells [1]: 32.66 ± 3.74%
IC50 [2]: 3 to 7 µM
FM KB-R7943 sensitivity of NCX1.4 (NCX1.4): dramatically decreased FM KB-R7943 sensitivity
depolarization-induced capacitance response, mouse α-cells (mouse α-cells): did not significantly alter
insulin secretion, mouse islets (mouse islets [3]; 2.8 mmol/l glucose): without effect
first- and second-phase insulin secretion, mouse islets (mouse islets [3]; 11.1 mmol/l glucose): significantly enhanced
rate at which the capacitance increased, presence vs absence of KB-R7943 (β-cells): not significantly different
reduction in total current, FM NCX1.11 (NCX1.11): 64.3 ± 2.92%
rate of calcium clearance after removal of the tolbutamide/KCl challenge (mouse islets [4]; 1 μmol/l): significantly slowed
increase in Ca2+c when added concurrently with tolbutamide (mouse islets [4]; 1 μmol/l KB-R7943 + 20 μmol/l tolbutamide, 2.8 mmol/l glucose, n = 9): 19.95 ± 6.92%
effect on Ca2+c levels when applied alone (mouse islets [4]; 1 μmol/l, 2.8 mmol/l glucose): failed to significantly increase
increase to the peak Ca2+c response (mouse islets [4]; 1 μmol/l, 11.1 mmol/l glucose challenge): 83.44 ± 18.27%
increase of average Ca2+c (AUC) (mouse islets [4]; 1 μmol/l, 11.1 mmol/l glucose challenge, n = 9): 79.98 ± 8.73%
effect on Ca2+c levels in the presence of KCl (mouse islets [4]; 1 μmol/l, 15 mmol/l KCl): significantly increases
insulin secretion, human islets (human islets; 2.8 mmol/l glucose): without effect
first- and second-phase insulin secretion, human islets (human islets; 11.1 mmol/l glucose): significantly enhanced
inhibition of recombinant β-cell NCX1.7 FM current (NCX1.7; 1 μmol/l): ~25%
reduction in total FM NCX1.7 activity (NCX1.7; 5 μmol/l, n = 10): 65.57 ± 3.20%
IC50 (NCX1.7; read-out: IC50, FM late current NCX1.7, late current, 1 min postactivation): 1.72 ± 0.09 µM
IC50 (NCX1.7; read-out: IC50, FM peak current NCX1.7, peak current): 4.71 ± 0.15 µM
total change in capacitance, human β-cells (human β-cells): 100.20 ± 28.82 fF/pF
inhibition of recombinant β-cell NCX1.3 FM current (NCX1.3; 1 μmol/l): ~25%
reduction in total FM NCX1.3 activity (NCX1.3; 5 μmol/l, n = 10): 69.45 ± 3.12%
IC50 (NCX1.3; read-out: IC50, FM late current NCX1.3, late current, 1 min postactivation): 2.15 ± 0.26 µM
IC50 (NCX1.3; read-out: IC50, FM peak current NCX1.3, peak current): 5.59 ± 0.28 µM
blood glucose in intraperitoneal glucose tolerance test [5]: only showed a trend toward KB-R7943 lowering blood glucose
reduction in total Ba2+ current, human β-cells [6]: 29.54 ± 3.18%

CCCCNC(=O)NS(=O)(=O)c1ccc(C)cc1 [tolbutamide, Tolbutamide]
increase in the 340/380 nm ratio (Ca2+c) (mouse islets [4]; 20 μmol/l tolbutamide, 2.8 mmol/l glucose, n = 9): 0.45 ± 0.04
decrease of elevation in Ca2+c upon a second tolbutamide challenge (mouse islets [4]; 20 μmol/l tolbutamide, 2.8 mmol/l glucose, n = 11): 21.87 ± 4.58%
